Data set [1] is described as follows: Stability of the compound in water-methanol mixture (1:1) assessed as drug recovery. The format is physicochemical. Conditions: buffer.
The nature of data set [2]: Stability of the compound in rat plasma assessed as drug recovery. The format is ADME, cell-free.
Data set [3] in a line: Cmax in Sprague-Dawley rat plasma at 1.23 mg/kg, po administered as OPMS liquid formulation measured for 24 hrs by UPLC-MS/MS analysis. The format is ADME, organism-based. Also noted: route oral, time 24 hrs, dose 1.23 mg/kg. The procedure, abridged:
(§1)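 Jugular-cannulated male SD rats (225 ± 25 g, n = 4) were fasted 12–16 h and given one oral gavage of LKT (366 mg/kg) or OPMS liquid (0.8 mL/kg) in water at 4 mL/kg, with dosing normalized to MTG human equivalent dose. Plasma was sampled from predose to 24 h and measured by UPLC–MS/MS (LLOQ 1 ng/mL). Cmax and Tmax were read from the observed data; Cmax/dose was also reported. Mean ± SEM.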

Data set [4] is described as follows: Tmax in Sprague-Dawley rat plasma at 1.23 mg/kg, po administered as OPMS liquid formulation measured for 24 hrs by UPLC-MS/MS analysis. The format is ADME, organism-based. The procedure, abridged: as §1
A short description of data set [5]: Cmax in Sprague-Dawley rat plasma at 0.79 mg/kg, po administered as LKT formulation measured for 24 hrs by UPLC-MS/MS analysis. Further details: route oral, time 24 hrs, dose 0.79 mg/kg. The format is ADME, organism-based. The procedure, abridged:
as §1

Data set [6] is described as follows: Tmax in Sprague-Dawley rat plasma at 0.79 mg/kg, po administered as LKT formulation measured for 24 hrs by UPLC-MS/MS analysis. The format is ADME, organism-based. In a few lines: as §1
Data set [7] can be described thus: Drug uptake in Sprague-Dawley rat plasma at 0.79 mg/kg, po administered as LKT formulation measured within 1 hrs by UPLC-MS/MS analysis. The format is ADME, organism-based. The procedure, abridged:
as §1

Data set [8] in a line: Drug uptake in Sprague-Dawley rat plasma at 1.23 mg/kg, po administered as OPMS liquid formulation measured within 1 hrs by UPLC-MS/MS analysis. Type of data set: ADME, organism-based. The procedure, abridged:
as §1

The nature of data set [9]: AUC(0 to 24 hrs) in Sprague-Dawley rat plasma at <0.1 mg/kg, po administered as OPMS liquid formulation measured for 24 hrs by UPLC-MS/MS analysis. Type of data set: ADME, organism-based. Further details: route oral, time 24 hrs, dose <0.1.
Data set [10] is described as follows: Cmax in Sprague-Dawley rat plasma at <0.1 mg/kg, po administered as LKT formulation measured for 24 hrs by UPLC-MS/MS analysis. The format is ADME, organism-based. Also noted: route oral, time 24 hrs, dose <0.1. The procedure, abridged:
as §1

Data set [11] in a line: Tmax in Sprague-Dawley rat plasma at <0.1 mg/kg, po administered as OPMS liquid formulation measured for 24 hrs by UPLC-MS/MS analysis. Type of data set: ADME, organism-based. The procedure, abridged:
as §1

A short description of data set [12]: Tmax in Sprague-Dawley rat plasma at <0.1 mg/kg, po administered as LKT formulation measured for 24 hrs by UPLC-MS/MS analysis. The format is ADME, organism-based. In a few lines: as §1
Data set [13] in a line: Cmax in Sprague-Dawley rat plasma at <0.1 mg/kg, po administered as OPMS liquid formulation measured for 24 hrs by UPLC-MS/MS analysis. Type of data set: ADME, organism-based. Further details: route oral, time 24 hrs, dose <0.1. The procedure, abridged: as §1
Data set [14] can be described thus: AUC(0 to 24 hrs) in Sprague-Dawley rat plasma at <0.1 mg/kg, po administered as LKT formulation measured for 24 hrs by UPLC-MS/MS analysis. Further details: route oral, time 24 hrs, dose <0.1. Type of data set: ADME, organism-based.

We go through five compounds from ChEMBL document CHEMBL4834399, “Pharmacokinetics of Eleven Kratom Alkaloids Following an Oral Dose of Either Traditional or Commercial Kratom Products in Rats” (J Nat Prod, 2021).

Take `CC[C@@H]1CN2CC[C@@]3(C(=O)Nc4cccc(O)c43)[C@H]2C[C@@H]1/C(=C\OC)C(=O)OC`: the figures for the Drug recovery in data set [1] and in data set [2] were over 80% and over 90%, respectively.

What is called Cmax is the peak of the concentration-time curve. The term Tmax denotes the time at which the peak concentration occurs. Consider `CC[C@H]1CN2CCc3c([nH]c4cccc(OC)c34)[C@@H]2C[C@@H]1/C(=C\OC)C(=O)OC`, for which the Cmax in data set [3] and in data set [5] was 2.9 ng/mL each time. Moreover, the values for the Drug recovery in [1] and in [2] were over 80% and over 90%, respectively. In addition, the Tmax in data set [4] is 5 min; in data set [6], 10 min. Besides, the concentration at 1 h in data set [7] and in data set [8] was under 1 ng/mL in each case.

As usually defined, the AUC(0-t) is exposure summed from dosing to a finite time, without extrapolation to infinity. In the case of `CC[C@@H]1CN2CC[C@@]3(O)C(=Nc4cccc(OC)c43)[C@@H]2C[C@@H]1/C(=C\OC)C(=O)OC`, the AUC(0-t) at 24 h in [9] was 41 ng·h/mL; in data set [14], 17.4 ng·h/mL. Besides, the results for the Cmax in [10] and in [13] were 4.3 ng/mL and 4 ng/mL, respectively. The Drug recovery in [1] was over 80%; in data set [2] it was over 90%. Also, the Tmax in data set [11] is 186 min; in [12] it was 54 min.

With `CC[C@@H]1CN2CC[C@]3(C(=O)Nc4ccccc43)[C@@H]2C[C@@H]1/C(=C\OC)C(=O)OC` [CORYNOXINE B], the Drug recovery in data set [1] was over 80%; in data set [2] it was over 90%.

On to `CC[C@@H]1CN2CC[C@@]3(C(=O)Nc4ccccc43)[C@@H]2C[C@@H]1/C(=C\OC)C(=O)OC` [CORYNOXINE], for which the Drug recovery is on record as over 80% in [1] and over 90% in data set [2].
